Assay outcomes (PubChem)
Hits are enriched below; roughly 1.7% of the tested compounds scored in any of these assays.
PfHsp90 yeast 2 – growth inhibition of PfHsp90-expressing yeast, primary screen, antimalarial PfHsp90 inhibitor project, S. cerevisiae, BacTiter-Glo luminescence, single point, set 2. BacTiter-Glo ATP, 48 h; yeast lacking PDR1 and PDR3 efflux regulators. inhibition, % at 9.4 µM. 310,000 tested, 0.32% active;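 active = every replicate shows inhibition above about 80%, whatever the replicate mean, limit read from the data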;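 note: 0% = DMSO neutral controls and 100% = 20 µM radicicol positive controls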
PglD inh – C. jejuni PglD acetyltransferase inhibitors, primary screen, biochemical, DTNB colorimetric, single point | UDP-N-acetylbacillosamine N-acetyltransferase PglD (Campylobacter jejuni) | AID 602405, 2012 | inhibition, % at 12.5 µM | purified PglD enzyme, DTNB colorimetric CoA detection | 360,000 tested, 0.098% active; in the data active = inhibition above about 16%, passing the limit was not always enough
SKKanGAS inh – S. pyogenes SKKanGAS growth inhibitors in kanamycin, primary screen, streptokinase expression inhibitor project, SKKanGAS strain, BacTiter-Glo luminescence; 6 h; inhibition, % at 7.5 µM; 300,000 tested, 1.3% active; AID 1662, 2009;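 active = mean replicate score, as percent of positive control median, at least 50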;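 note: strain carries kanamycin resistance gene driven by streptokinase promoter and grows in 40 µg/ml kanamycin; loss of luminescence reflects streptokinase promoter inhibition or plain growth inhibition; 0% = median of DMSO wells and 100% = positive control at its reference dose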
CSC inhib – cancer stem cell viability inhibitors, primary screen, luminescence | 300,000 tested, 1.1% active | cancer stem cell-like cells viability | inhibition, % at 7.5 µM; in the data active = inhibition above about 75%; tested in HMLE shEcad cells
FN deposition inh – inhibitors of fibronectin matrix deposition, primary screen, AH1F cells, Alexa488-fibronectin fluorescence, plate reader; inhibition, % at 12.6 µM; 350,000 tested, 0.086% active; AID 743247, 2014; AH1F fibroblasts, overnight;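 active = mean inhibition across replicates of 30% or more, regardless of how many single replicates reach that level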;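 note: positive control wells lacked labelled fibronectin entirely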
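test system = AH1F fibroblasts assembling fluorescent fibronectin matrix | quantity = 10000 AH1F cells per well | buffer or medium = DMEM plus 2% serum, read in PBS | doses = single dose, pinned | incubation = 1 h cell attachment, overnight exposure to compound and label | detection = fluorescence at 485 nm excitation, 525 nm emission | read-out basis = inhibition from reduced deposited-fibronectin fluorescence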
Rtt109 Vps75 – inhibitors of C. albicans Rtt109/Vps75 HAT, primary screen, biochemical, ThioGlo CoA-SH fluorescence, plate reader; purified Rtt109/Vps75, 4 h; AID 540336, 2011; 330,000 tested, 0.16% active; inhibition, % at 34.9 µM;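 active = inhibition of at least 50% in every replicate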
Target sequence (Q5AAJ8 whole entry, looked up): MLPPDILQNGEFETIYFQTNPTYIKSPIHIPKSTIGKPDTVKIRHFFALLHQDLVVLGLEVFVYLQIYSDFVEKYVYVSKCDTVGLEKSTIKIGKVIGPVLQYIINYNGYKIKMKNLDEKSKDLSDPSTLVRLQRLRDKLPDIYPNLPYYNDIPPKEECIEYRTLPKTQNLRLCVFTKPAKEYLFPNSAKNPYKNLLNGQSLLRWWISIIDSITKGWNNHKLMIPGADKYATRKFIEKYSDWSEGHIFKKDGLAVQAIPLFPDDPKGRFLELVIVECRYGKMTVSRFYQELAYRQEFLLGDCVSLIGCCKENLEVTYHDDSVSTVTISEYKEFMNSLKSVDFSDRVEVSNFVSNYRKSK
* hit, by the source's call; u = inconclusive; x = no result shown.

SMILES	PfHsp90 yeast 2	PglD inh	SKKanGAS inh	CSC inhib	FN deposition inh	Rtt109 Vps75
CS(=O)(=O)Nc1ccc2c(c1)[C@H]1C[C@H](CC(=O)NCC(F)(F)F)O[C@H](CO)[C@H]1O2	x	0.0	x	x	-1.3	x
S=c1[nH]nc(C2CCCCC2)n1/N=C/c1cccc(Cl)c1Cl	-20.5	-5.1	58.6*	54.6	-2.0	-0.4
O=[N+]([O-])c1cc(/C=N/Nc2nc3ccccc3[nH]2)c(O)cc1O	x	x	97.0*	64.4	13.5	x
Cc1cc(C)c2ccc(NN)nc2c1O	6.8	-4.0	67.9*	19.7	x	1.7
S=c1[nH]nc(COc2ccccc2)n1/N=C/C(Cl)=C/c1ccccc1	x	x	20.2	142.1*	0.4	5.2
CC(=O)Nc1ccc(OCC(=O)NCc2ccccc2)cc1	31.5	x	6.7	5.7	-6.9	52.4*
CCOC(=O)c1ccc(NC(=O)c2c(NC(=O)CCC(=O)O)sc3c2CCCCC3)cc1	3.3	x	8.3	-0.4	x	1.0
CC(C)NC(=O)N(C)C[C@@H]1Oc2ccc(NC(=O)CCCCCC(=O)Nc3ccccc3N)cc2CC(=O)N([C@@H](C)CO)C[C@@H]1C	x	1.8	x	x	x	x
CNC(=O)C[C@@H]1CC[C@@H]2[C@@H](COc3ccc(NS(=O)(=O)c4ccccc4C)cc3C(=O)N2C)O1	x	3.0	x	x	-25.3	x
Fc1ccccc1-c1ccc(C2[C@H]3CNC[C@@H]2N3CC2CC2)cc1 (stereo partly drawn)	x	x	x	x	-10.4	x
Cn1c(N)c(C(=O)COC(=O)CCCc2c[nH]c3ccccc23)c(=O)n(C)c1=O	-21.0	-3.6	75.2*	3.0	x	6.1
O=C(Nc1ccc(NC(=S)NC(=O)c2ccccc2Cl)cc1)c1cccc(Cl)c1	-18.7	4.7	28.5	79.4*	x	-5.9
Cc1nnc(C)n1/N=C/c1cc(Br)cc(Br)c1O	100.6*	-10.0	23.6	-14.0	x	-7.8
Cc1c(C(=O)Nc2ccc3c(c2)OCCO3)sc2nc(-c3ccccc3)cn12	11.7	-1.5	69.8*	-11.5	-6.6	-0.9
CCn1nc(NC(=O)c2ccncc2)c2cc3cc(C)ccc3nc21	4.6	1.5	91.2*	-6.8	x	1.0
c1ccc(-c2nc3ccccn3c2NC2CCCC2)nc1	-3.3	-0.6	75.4*	2.4	9.7	19.1
Cc1c(/C=N/NC(=O)c2ccc(O)cc2)c2ccccn2c1C(=O)c1ccc(F)cc1	19.7	x	51.9*	29.6	3.8	-0.3
C[C@@H]1CCCCO[C@H](CN(C)C(=O)Nc2ccc3c(c2)OCO3)[C@@H](C)CN([C@@H](C)CO)C(=O)c2cc(NS(C)(=O)=O)ccc2O1	x	-1.3	x	x	x	x
O=C(Nc1ccc(C(F)(F)F)cc1)N[C@@H]1CC[C@@H](CCNC(=O)c2ccccc2F)O[C@@H]1CO	x	0.4	x	x	x	x
CCn1cc(C(=O)O)c(=O)c2cc(F)c(N3CCN(C(=S)Nc4ccc(OC)cc4)CC3)cc21	14.8	x	67.7*	x	-11.3	7.7
O=C(Nc1ccccc1Cl)N1CCN(c2ccc3nnc(-c4ccccc4)n3n2)CC1	2.6	0.4	9.1	-2.1	x	5.7
COc1ccc(CNCCC(c2ccc(OC(C)C)cc2)c2ccccc2OC)cc1 (stereo not drawn)	-11.9	x	1.9	102.6*	3.9	-1.2
O=C(NNC(=O)c1cc(-c2cccc(Br)c2)nc2ccccc12)c1csc(N2CCOCC2)n1	x	5.2	56.5*	x	-7.8	-1.0
COc1cc2ccccc2cc1C(=O)Nc1ccc(Cc2ccncc2)cc1	11.5	-2.6	26.0	97.4*	x	15.2
O=c1c2ccccc2sn1-c1ccccc1	87.9*	3.5	100.3*	24.4	x	17.0
SMILES	PfHsp90 yeast 2	PglD inh	SKKanGAS inh	CSC inhib	FN deposition inh	Rtt109 Vps75
CC1=C(C(=O)OCc2ccc([N+](=O)[O-])cc2)N2C(=O)C(NC(=O)Cc3ccccc3)C2SC1 (stereo not drawn)	11.1	0.8	-3.1	-3.6	-2.5	-5.2
COc1ccc(-n2c(SCC(=O)Nc3cccc4ccccc34)nc(O)cc2=O)cc1	-1.5	-3.6	31.7	-9.7	-14.4	13.7
C=CCOC(=O)C1=C(C)NC(SCC)=C(C#N)C1c1ccc(Cl)cc1 (stereo not drawn)	-23.1	-48.0	76.2*	40.0	x	-0.7
CCC(=O)N1[C@@H]2c3cccc(=O)n3C[C@@H]2[C@@H](CO)[C@@H]1C(=O)NCc1ccccc1F	x	3.5	x	x	x	x
C[C@@H]1CN([C@@H](C)CO)C(=O)CCCn2nncc2CO[C@@H]1CN(C)CC1CCCC1	x	-0.8	x	x	-3.8	x
COc1ccc(NC(=O)N2CCCc3ccccc32)cc1	-27.0	-9.6	-11.1	x	-9.0	1.4
CCOc1ccc(-c2nc(N)ncc2Oc2ccc(OC)cc2)c(O)c1	-8.0	-2.0	8.7	-1.1	11.4	20.7
CC(C)NC(=O)Nc1ccc2c(c1)CC(=O)N(C)C[C@@H](C)[C@@H](CN(C)S(C)(=O)=O)O2	x	x	x	x	6.7	x
C[C@H]1CCCCO[C@H](CN(C)C(=O)CCC(F)(F)F)[C@@H](C)CN([C@@H](C)CO)C(=O)c2cc(NS(=O)(=O)c3ccc(F)cc3)ccc2O1	x	0.9	x	x	-4.0	x
COc1ccc(NC(=O)c2sc3ncn(CC(=O)N4CCN(c5ccccn5)CC4)c(=O)c3c2C)c(OC)c1	-5.2	-3.1	15.1	-7.6	-8.2	7.5
O=C(C[C@H]1CC[C@@H](NC(=O)C2CCC2)[C@H](CO)O1)NC1CCCCC1	x	0.0	x	x	4.2	x
Cc1ccnc2c1ccc1c(C)ccnc12	29.8	-4.1	x	110.6*	x	-0.8
COc1ccccc1Cn1nnc2c(=O)[nH]c(C3CCN(C(=O)c4ccccc4Cl)CC3)nc21	-0.8	-3.3	90.7*	-28.3	x	17.7
O=S(=O)(Nc1ccc(-c2csc(-c3ccccc3)n2)cc1)c1ccccc1	71.5	x	46.3	148.5*	-0.8	-1.5
COc1ccc(-c2cc(C(F)(F)F)nc(N3CCCCCC3)n2)cc1	x	2.6	u	32.9	-6.6	4.5
Cc1ccc(OCC(O)CNC2CCCC2)c(C)c1 (stereo not drawn)	1.2	-1.5	3.7	-9.7	5.3	-5.9
Cc1c2ccncc2cc2c1[nH]c1ccccc12	x	6.7	x	x	22.9	19.4
COc1ccc2oc(C(=O)Nc3nc4ccccc4[nH]3)c(C)c2c1	29.8	1.9	78.0*	27.4	-3.3	-6.6
CN(C(=O)COC(=O)/C=C/c1cccc([N+](=O)[O-])c1)C1CCS(=O)(=O)C1 (stereo not drawn)	26.3	-3.1	4.0	91.5*	4.8	-10.1
